39 sequences from the array DNA melting data of Ke et al. (doi:10.1101/2024.01.08.574731) can be followed below.

Data set [1] in a line: folding enthalpy; higher = less favourable; fluorescence melt of hairpins on a sequencing array, two-state fit. The settings on record: sodium 0.088 M. An outline of the steps: (§1)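 Cy3 signals were normalised both to pre-quench Cy3 and to control constructs. They came from library hairpins carrying annealed Cy3 and quencher oligos on a sequenced MiSeq flow cell, imaged in 50 mM Na-HEPES pH 8.0, 25 mM NaCl, in 2.5 °C steps up to 60 °C. Bootstrapped two-state fits gave melting temperature and folding enthalpy, and four replicates were combined by inverse variance. Fitted temperatures were then raised by 9.35 °C to match UV melts.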

The nature of data set [2]: melting temperature; fluorescence melt of hairpins on a sequencing array, two-state fit, raised by 9.35 °C to match UV melts. The settings on record: sodium 0.088 M. An outline of the steps: as §1

On to GCGACGCGAAAGCCACGC (((..((....))..))), for which the folding enthalpy in data set [1] is -17.7 kcal/mol. The Tm in data set [2] worked out at 48.7 °C.
Regarding GCGACGCGAAAGCCTTGC ((.(.((....)).).)), the folding enthalpy in data set [1] is -12 kcal/mol. For the same sequence, in data set [2], the Tm came out at 35.9 °C.
For GCGACGCGAAAGCGCTGC ((..(((....)))..)), in data set [1], the folding enthalpy is -17.5 kcal/mol. The Tm in data set [2] is 57.1 °C.
Consider GCGACGCGAAAGCTACGC (((..((....))..))), for which the folding enthalpy in data set [1] is -18.6 kcal/mol. Besides, the Tm in data set [2] was 52.5 °C.
Taken in the same sequence, the figures for GCGACGGGAAACCGTTGC ((.((((....)))).)) were -40 kcal/mol and 61 °C.
Taken in the same sequence, the figures for GCGACGTCTCGC ((((....)))) were -13.3 kcal/mol and 54.2 °C.
Turning to GCGACTCCTCGC ((((....)))), the folding enthalpy in data set [1] is -23.9 kcal/mol. Moreover, in data set [2], the Tm was determined as 48.6 °C.
The like results for GCGACTCGTCGC ((((....)))) were, in that order, -33.6 kcal/mol and 68.3 °C.
GCGACTGGAAACGGTTGC ((.((.(....).)).)): the folding enthalpy in data set [1] was -32.1 kcal/mol. For the same sequence, in data set [2], the Tm came out at 43.9 °C.
The like results for GCGACTGTCGC ((((...)))) were, in that order, -33 kcal/mol and 48 °C.
As for GCGACTGTTCGC ((((....)))), the folding enthalpy in data set [1] was -22.5 kcal/mol. Moreover, the Tm in data set [2] came to 47.8 °C.
In the case of GCGACTTTCGC ((((...)))), in data set [1], the folding enthalpy is -21.8 kcal/mol. The Tm in data set [2] turned out to be 49 °C.
Take GCGAGAAGTCGC ((((....)))): the folding enthalpy in data set [1] was -18.3 kcal/mol. For the same sequence, the Tm in data set [2] was found to be 50.2 °C.
GCGAGAATTCGC ((((....)))): the folding enthalpy in data set [1] was -21.8 kcal/mol. The Tm in data set [2] stood at 55.3 °C.
Taken in the same sequence, the figures for GCGAGAGGAAACTCTCAC (.(((((....))))).) were -17.9 kcal/mol and 39 °C.
The like results for GCGAGAGTCGC ((((...)))) were, in that order, -11.3 kcal/mol and 55.5 °C.
Regarding GCGAGATGTCGC ((((....)))), in data set [1], the folding enthalpy is -19.1 kcal/mol. Further, the Tm in data set [2] was determined as 49.4 °C.
As to GCGAGCAATCGC ((((....)))), the folding enthalpy in data set [1] is -23.8 kcal/mol. Also, the Tm in data set [2] is 62.2 °C.
GCGAGCACGAAAGTGCGC (((..(((....)))))): in data set [1], the folding enthalpy was -8.47 kcal/mol. Further, the Tm in data set [2] stood at 56.9 °C.
Regarding GCGAGCATCGC ((((...)))), the folding enthalpy in data set [1] was -21.8 kcal/mol. For the same sequence, the Tm in data set [2] was found to be 62.1 °C.
The like results for GCGAGCCTTCGC ((((....)))) were, in that order, -31 kcal/mol and 53.9 °C.
The like results for GCGAGCGAAAGCTAACGC ((((((....)))..))) were, in that order, -22.7 kcal/mol and 52.6 °C.
In the case of GCGAGCGAAAGCTGCGC ((((((....))).))), the folding enthalpy in data set [1] is -21.8 kcal/mol. The Tm in data set [2] amounted to 68.9 °C.
Taken in the same sequence, the figures for GCGAGCGGAAACGCCCAC (.(.(((....))).).) were -8.67 kcal/mol and 34.2 °C.
The like results for GCGAGCGGAAACGCCCGC (((.(((....))).))) were, in that order, -35.4 kcal/mol and 58.4 °C.
Taken in the same sequence, the figures for GCGAGGATTCGC ((((....)))) were -22.7 kcal/mol and 54.7 °C.
As to GCGAGGCGAAAGCACCGC (((..((....))..))), in data set [1], the folding enthalpy is -22.8 kcal/mol. Besides, in data set [2], the Tm worked out at 61.8 °C.
On to GCGAGGCGAAAGCCAGGC ((..(((....)))..)), for which, in data set [1], the folding enthalpy is -13.1 kcal/mol. Also, the Tm in data set [2] was 56.4 °C.
In the case of GCGAGGCGAAAGCCCTGC ((..(((....)))..)), the folding enthalpy in data set [1] was -11.9 kcal/mol. In data set [2], the Tm came out at 57.6 °C.
With GCGAGGCGAAAGCGACGC (((..((....))..))), the folding enthalpy in data set [1] was -25.4 kcal/mol. In addition, the Tm in data set [2] amounted to 62.1 °C.
Take GCGAGGCGAAAGCTACGC (((..((....))..))): the folding enthalpy in data set [1] is -24.3 kcal/mol. Moreover, the Tm in data set [2] turned out to be 62 °C.
With GCGAGGCGAAAGCTCCGC (((..((....))..))), the folding enthalpy in data set [1] is -25.2 kcal/mol. Moreover, in data set [2], the Tm stood at 60 °C.
For GCGAGGCTCGC ((((...)))), in data set [1], the folding enthalpy was -28.5 kcal/mol. In data set [2], the Tm turned out to be 52.8 °C.
For GCGAGGGCTCGC ((((....)))), the folding enthalpy in data set [1] was -25.5 kcal/mol. Also, the Tm in data set [2] amounted to 51 °C.
For GCGAGGGGAAACCCCCGC (((.(((....))).))), the folding enthalpy in data set [1] was -27.5 kcal/mol. In data set [2], the Tm came out at 59.6 °C.
Taken in the same sequence, the figures for GCGAGGGGAAACCTTCGC ((((.((....)).)))) were -35.4 kcal/mol and 56.3 °C.
With GCGAGGGTTCGC ((((....)))), the folding enthalpy in data set [1] was -15.7 kcal/mol. In addition, the Tm in data set [2] stood at 49.3 °C.
GCGAGGTTCGC ((((...)))): in data set [1], the folding enthalpy is -16.3 kcal/mol. The Tm in data set [2] amounted to 48.7 °C.
On to GCGAGTACTCGC ((((....)))), for which the folding enthalpy in data set [1] is -30.6 kcal/mol. In data set [2], the Tm is 56.6 °C.
